Results as given in ChEMBL document CHEMBL5724801, “EUbOPEN Chemogenomics Library - Multiplex” (2024).
Where “and” joins values, the source holds several entries; their conditions need not be identical. Equal entries are not always repeated.

Tested on: Fibroblast
Assay: Multiplex assay against human fibroblast
Format: toxicity, cell-based
How it was run: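 Per cents of healthy-nucleus cells form the tubulin, mitochondrial-mass and membrane-permeability phenotype values. Live cells were stained at seeding with Hoechst33342, BioTracker Green Microtubule Cytoskeleton Dye, MitoTracker Red and Annexin V Alexa Fluor 680. After compound addition they were imaged on a CQ1 microscope at 37°C and 5% CO2, and CellPathfinder machine-learning gating split them into Hoechst high-intensity objects or normal cells, normal cells into healthy, pyknosed or fragmented nuclei, and pyknosed cells into mitotic or apoptotic.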

[1] = 12 h, 1 µM, compound concentration 1 uM
[2] = 12 h, 10 µM, compound concentration 10 uM
[3] = 24 h, 1 µM, compound concentration 1 uM
[4] = 24 h, 10 µM, compound concentration 10 uM
[5] = 48 h, 1 µM, compound concentration 1 uM
[6] = 48 h, 10 µM, compound concentration 10 uM

Cc1ccc(OCC(O)C(C)NC(C)C)c2c1CCC2.Cl (configuration not stated)
Population Apoptotic (%) [1]: 36% and 28%
Population Fragmented Nuclei (%) [1]: 10% and 17%
Population Healthy Nuclei (%) [1]: 68% and 55%
Population Hoechst High Intensity Objects (%) [1]: 0% and 9%
Population Membrane Permeable-Phenotype (%) [1]: 0% and 4%
Population Mitochondria Different-Phenotype (%) [1]: 3% and 7%
Population Mitotic Cells (%) [1]: 63% and 71%
Population Normal (%) [1]: 99% and 90%
Population Pyknosed Nuclei (%) [1]: 20% and 27%
Population Tubulin-Different-Phenotype (%) [1]: 26% and 50%
Total Cell Count [1]: 159 and 210
Population Apoptotic (%) [2]: 47% and 25%
Population Fragmented Nuclei (%) [2]: 39% and 33%
Population Healthy Nuclei (%) [2]: 47% and 50%
Population Hoechst High Intensity Objects (%) [2]: 1% and 2%
Population Membrane Permeable-Phenotype (%) [2]: 0% and 7%
Population Mitochondria Different-Phenotype (%) [2]: 12% and 17%
Population Mitotic Cells (%) [2]: 52% and 74%
Population Normal (%) [2]: 98% and 97%
Population Pyknosed Nuclei (%) [2]: 12% and 16%
Population Tubulin-Different-Phenotype (%) [2]: 52% and 54%
Total Cell Count [2]: 138 and 168
Population Apoptotic (%) [3]: 57% and 20%
Population Fragmented Nuclei (%) [3]: 11% and 27%
Population Healthy Nuclei (%) [3]: 74% and 46%
Population Hoechst High Intensity Objects (%) [3]: 0% and 15%
Population Membrane Permeable-Phenotype (%) [3]: 4% and 1%
Population Mitochondria Different-Phenotype (%) [3]: 5% and 8%
Population Mitotic Cells (%) [3]: 42% and 80%
Population Normal (%) [3]: 100% and 84%
Population Pyknosed Nuclei (%) [3]: 13% and 26%
Population Tubulin-Different-Phenotype (%) [3]: 30% and 52%
Total Cell Count [3]: 154 and 201
Population Apoptotic (%) [4]: 35% and 36%
Population Fragmented Nuclei (%) [4]: 39% and 35%
Population Healthy Nuclei (%) [4]: 49% and 50%
Population Hoechst High Intensity Objects (%) [4]: 1% and 5%
Population Membrane Permeable-Phenotype (%) [4]: 1% and 4%
Population Mitochondria Different-Phenotype (%) [4]: 13% and 14%
Population Mitotic Cells (%) [4]: 64% and 63%
Population Normal (%) [4]: 98% and 94%
Population Pyknosed Nuclei (%) [4]: 11% and 13%
Population Tubulin-Different-Phenotype (%) [4]: 63% and 65%
Total Cell Count [4]: 151 and 168
Population Apoptotic (%) [5]: 64% and 34%
Population Fragmented Nuclei (%) [5]: 16% and 37%
Population Healthy Nuclei (%) [5]: 71% and 42%
Population Hoechst High Intensity Objects (%) [5]: 4% and 11%
Population Membrane Permeable-Phenotype (%) [5]: 0% and 5%
Population Mitochondria Different-Phenotype (%) [5]: 1% and 8%
Population Mitotic Cells (%) [5]: 35% and 65%
Population Normal (%) [5]: 95% and 88%
Population Pyknosed Nuclei (%) [5]: 11% and 20%
Population Tubulin-Different-Phenotype (%) [5]: 23% and 60%
Total Cell Count [5]: 155 and 196
Population Apoptotic (%) [6]: 71% and 60%
Population Fragmented Nuclei (%) [6]: 35% and 39%
Population Healthy Nuclei (%) [6]: 50%
Population Hoechst High Intensity Objects (%) [6]: 1% and 7%
Population Membrane Permeable-Phenotype (%) [6]: 0% and 5%
Population Mitochondria Different-Phenotype (%) [6]: 9% and 10%
Population Mitotic Cells (%) [6]: 28% and 40%
Population Normal (%) [6]: 98% and 92%
Population Pyknosed Nuclei (%) [6]: 13% and 10%
Population Tubulin-Different-Phenotype (%) [6]: 68% and 63%
Total Cell Count [6]: 155 and 157

Cn1cc(C(=O)OCC2CCN(CCNS(C)(=O)=O)CC2)c2ccccc21
Population Apoptotic (%) [1]: 44% and 33%
Population Fragmented Nuclei (%) [1]: 13% and 21%
Population Healthy Nuclei (%) [1]: 71% and 46%
Population Hoechst High Intensity Objects (%) [1]: 1% and 4%
Population Membrane Permeable-Phenotype (%) [1]: 0% and 9%
Population Mitochondria Different-Phenotype (%) [1]: 3% and 1%
Population Mitotic Cells (%) [1]: 55% and 66%
Population Normal (%) [1]: 98% and 95%
Population Pyknosed Nuclei (%) [1]: 14% and 32%
Population Tubulin-Different-Phenotype (%) [1]: 23% and 37%
Total Cell Count [1]: 202 and 164
Population Apoptotic (%) [2]: 48% and 25%
Population Fragmented Nuclei (%) [2]: 29% and 32%
Population Healthy Nuclei (%) [2]: 55% and 51%
Population Hoechst High Intensity Objects (%) [2]: 3% and 5%
Population Membrane Permeable-Phenotype (%) [2]: 0% and 5%
Population Mitochondria Different-Phenotype (%) [2]: 9% and 7%
Population Mitotic Cells (%) [2]: 51% and 75%
Population Normal (%) [2]: 96% and 94%
Population Pyknosed Nuclei (%) [2]: 14% and 16%
Population Tubulin-Different-Phenotype (%) [2]: 41% and 47%
Total Cell Count [2]: 207 and 184
Population Apoptotic (%) [3]: 31% and 30%
Population Fragmented Nuclei (%) [3]: 13% and 25%
Population Healthy Nuclei (%) [3]: 74% and 47%
Population Hoechst High Intensity Objects (%) [3]: 5% and 2%
Population Membrane Permeable-Phenotype (%) [3]: 0% and 7%
Population Mitochondria Different-Phenotype (%) [3]: 0% and 6%
Population Mitotic Cells (%) [3]: 68% and 69%
Population Normal (%) [3]: 94% and 97%
Population Pyknosed Nuclei (%) [3]: 11% and 26%
Population Tubulin-Different-Phenotype (%) [3]: 23% and 48%
Total Cell Count [3]: 201 and 168
Population Apoptotic (%) [4]: 80% and 41%
Population Fragmented Nuclei (%) [4]: 33% and 40%
Population Healthy Nuclei (%) [4]: 53% and 43%
Population Hoechst High Intensity Objects (%) [4]: 5% and 4%
Population Membrane Permeable-Phenotype (%) [4]: 0% and 3%
Population Mitochondria Different-Phenotype (%) [4]: 3% and 5%
Population Mitotic Cells (%) [4]: 20% and 58%
Population Normal (%) [4]: 94% and 95%
Population Pyknosed Nuclei (%) [4]: 13% and 16%
Population Tubulin-Different-Phenotype (%) [4]: 42% and 52%
Total Cell Count [4]: 201 and 188
Population Apoptotic (%) [5]: 54% and 52%
Population Fragmented Nuclei (%) [5]: 14% and 33%
Population Healthy Nuclei (%) [5]: 72% and 54%
Population Hoechst High Intensity Objects (%) [5]: 5% and 4%
Population Membrane Permeable-Phenotype (%) [5]: 0% and 5%
Population Mitochondria Different-Phenotype (%) [5]: 1% and 2%
Population Mitotic Cells (%) [5]: 45% and 47%
Population Normal (%) [5]: 94% and 95%
Population Pyknosed Nuclei (%) [5]: 12%
Population Tubulin-Different-Phenotype (%) [5]: 23% and 43%
Total Cell Count [5]: 197 and 177
Population Apoptotic (%) [6]: 68% and 50%
Population Fragmented Nuclei (%) [6]: 28% and 40%
Population Healthy Nuclei (%) [6]: 58% and 46%
Population Hoechst High Intensity Objects (%) [6]: 9% and 6%
Population Membrane Permeable-Phenotype (%) [6]: 0% and 2%
Population Mitochondria Different-Phenotype (%) [6]: 9% and 8%
Population Mitotic Cells (%) [6]: 32% and 50%
Population Normal (%) [6]: 90% and 93%
Population Pyknosed Nuclei (%) [6]: 13% and 12%
Population Tubulin-Different-Phenotype (%) [6]: 49% and 60%
Total Cell Count [6]: 199 and 190
